According to ChEMBL document CHEMBL4014335, “Activation of Phenyl 4-(2-Oxo-3-alkylimidazolidin-1-yl)benzenesulfonates Prodrugs by CYP1A1 as New Antimitotics Targeting Breast Cancer Cells” (J Med Chem, 2017):

Columns and labels:
MDA-MB-231 = assay: Antiproliferative activity against ER/PR/HER2 deficient human MDA-MB-231 cells after 72 hrs by SRB assay; type: functional, cell-based; conditions: MDA-MB-231, 72 h
Summary of the method: (§1)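 SRB antiproliferative assay (modified NCI protocol). Cells seeded per well (SK-BR-3, MDA-MB-231, T47D, HT-1080, HT-1080 CYP1A1 and empty-vector: 3.0 x 10^3; MDA-MB-468: 5.0 x 10^3; MCF7: 7.5 x 10^3), preincubated 24 h. DMSO-solubilized drug added at 0.75 to 1.0 x 10^5 nM, then 72 h. Fixed with cold 10% TCA, stained with 0.1% sulforhodamine B, absorbance read at 530-565 nm. At least two experiments, triplicate cultures.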

MDA-MB-468 = assay: Antiproliferative activity against ER/PR/HER2 deficient human MDA-MB-468 cells after 72 hrs by SRB assay; type: functional, cell-based; conditions: MDA-MB-468, 72 h; summary of the method: as §1
T47D = assay: Antiproliferative activity against ER/PR/HER2 expressing human T47D cells after 72 hrs by SRB assay; type: functional, cell-based; summary of the method: as §1
SK-BR-3 = assay: Antiproliferative activity against ER/PR deficient and HER2 expressing human SKBR3 cells after 72 hrs by SRB assay; type: functional, cell-based; conditions: SK-BR-3, 72 h; summary of the method: as §1
MCF7 [1] = assay: Antiproliferative activity against human MCF7 cells after 72 hrs by SRB assay; type: functional, cell-based; conditions: MCF7, 72 h; summary of the method: as §1
[2] = Selectivity ratio of IC50 for ER/PR/HER2 deficient human MDA-MB-231 cells to IC50 for ER/PR/HER2 deficient human MDA-MB-468 cells; type: functional
Summary of the method: (§2)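 Ratio is IC50 in reference line over IC50 in sensitive line. […] Cells in DMEM with 5% calf serum at 37 °C. At least two experiments, triplicate cultures; assay accepted when relative SD < 10%.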

[3] = Selectivity ratio of IC50 for ER/PR/HER2 deficient human MDA-MB-231 cells to IC50 for ER/PR/HER2 expressing human T47D cells; type: functional; summary of the method: as §2
[4] = Selectivity ratio of IC50 for ER/PR/HER2 deficient human MDA-MB-231 cells to IC50 for ER/PR deficient and HER2 expressing human SKBR3 cells; type: functional; summary of the method: as §2
[5] = Selectivity ratio of IC50 for ER/PR/HER2 deficient human MDA-MB-231 cells to IC50 for human MCF7 cells; type: functional; summary of the method: as §2
Cytochrome P450 1A1 [6] = molecular target: T1, Cytochrome P450 1A1 (Homo sapiens, UniProt P04798); assay: Inhibition of human supersomes CYP1A1-mediated 7-ethoxyresorufin conversion to fluorescent resorufin preincubated with 7-ethoxyresorufin for 5 mins followed by addition of NADPH regenerating system measured for 15 mins by EROD assay; type: ADME
T1 sequence (P04798 whole entry): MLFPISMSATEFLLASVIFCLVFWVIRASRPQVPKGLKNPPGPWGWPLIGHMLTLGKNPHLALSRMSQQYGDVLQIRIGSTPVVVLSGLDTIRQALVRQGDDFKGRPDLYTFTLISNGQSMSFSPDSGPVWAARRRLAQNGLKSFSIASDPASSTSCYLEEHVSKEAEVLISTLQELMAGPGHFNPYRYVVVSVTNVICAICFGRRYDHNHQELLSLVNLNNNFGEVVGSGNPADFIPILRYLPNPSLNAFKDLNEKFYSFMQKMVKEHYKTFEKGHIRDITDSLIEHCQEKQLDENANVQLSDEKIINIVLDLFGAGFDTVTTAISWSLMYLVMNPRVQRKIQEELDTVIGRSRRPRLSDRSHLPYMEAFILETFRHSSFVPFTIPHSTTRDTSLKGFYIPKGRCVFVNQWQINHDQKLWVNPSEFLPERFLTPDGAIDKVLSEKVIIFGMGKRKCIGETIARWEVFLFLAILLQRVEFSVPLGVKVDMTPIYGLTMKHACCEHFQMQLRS
Summary of the method: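 EROD assay with human CYP1A1 supersomes containing reductase, in potassium phosphate buffer. Drug final 32–31 600 nM and 7-ethoxyresorufin 94–3 000 nM, with 0.35% DMSO, preincubated 5 min at 37 °C. Reaction started with NADPH-regenerating system and 0.15 pmol CYP1A1 in 150 µL. Initial velocity taken from 1–5 min; Vmax and Km from Lineweaver-Burk plot.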

HT-1080 [7] = assay: Antiproliferative activity against human wild type HT1080 cells after 72 hrs by SRB assay; type: functional, cell-based; conditions: HT-1080, 72 h; summary of the method: as §1
HT-1080 [8] = assay: Antiproliferative activity against human HT1080 cells transfected with pCMV6-AC empty plasmid after 72 hrs by SRB assay; type: functional, cell-based; conditions: HT-1080, 72 h; summary of the method: as §1
HT-1080 [9] = assay: Antiproliferative activity against human HT1080 cells transfected with CYP1A1 after 72 hrs by SRB assay; type: functional, cell-based; conditions: HT-1080, 72 h; summary of the method: as §1
HT-1080 [10] = assay: Selectivity ratio of IC50 for HT1080 cells transfected with pCMV6-AC empty plasmid to IC50 for human HT1080 cells transfected with CYP1A1; type: functional
Summary of the method: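 Ratio is IC50 (HT-1080 empty vector) over IC50 (HT-1080 CYP1A1). Both lines stably transfected (pCMV6-AC plasmids) and kept under G418 selection, seeded at 3.0 x 10^3 cells. IC50s from SRB antiproliferative assay.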

HT-29 = assay: Antiproliferative activity against human HT-29 cells after 48 hrs by SRB assay; type: functional, cell-based; conditions: HT-29, 48 h
Summary of the method: (§3)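 SRB assay run as in the NCI screen with slight modifications. Seeding: HT-29 5.0 x 10^3, M21 3.5 x 10^3, MCF7 7.5 x 10^3 cells; cells preincubated 24 h. Drug in DMSO added at 0.75 to 1.0 x 10^5 nM for 48 h. TCA fixation, sulforhodamine B staining, absorbance 530-565 nm. At least two experiments in triplicate; runs accepted only when relative SD < 10%.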

M21 = assay: Antiproliferative activity against human M21 cells after 48 hrs by SRB assay; type: functional, cell-based; conditions: M21, 48 h; summary of the method: as §3
MCF7 [11] = assay: Antiproliferative activity against human MCF7 cells after 48 hrs by SRB assay; type: functional, cell-based; conditions: MCF7, 48 h; summary of the method: as §3
[12] = Selectivity ratio of IC50 for human HT-29 cells to IC50 for human MCF7 cells; type: functional; summary of the method: as §2
[13] = Selectivity ratio of IC50 for human M21 cells to IC50 for human MCF7 cells; type: functional; summary of the method: as §2
Cytochrome P450 1A1 [14] = molecular target: T1, Cytochrome P450 1A1; assay: Prodrug activation assessed as human supersomes CYP1A1-mediated 3,4,5-trimethoxyphenyl 4-(2-oxoimidazolidin-1-yl)benzenesulfonate formation after 4 hrs by HPLC-MS analysis; type: ADME; conditions: recombinant enzyme
Cytochrome P450 1A1 [15] = molecular target: T1, Cytochrome P450 1A1; assay: Prodrug activation assessed as time required for human supersomes CYP1A1-mediated 3,4,5-trimethoxyphenyl 4-(2-oxoimidazolidin-1-yl)benzenesulfonate formation after 4 hrs by HPLC-MS analysis; type: ADME; conditions: recombinant enzyme

Compound	IC50 (HT-29) [µM]	IC50 (M21) [µM]	IC50 (MCF7 [11]) [µM]	Ratio IC50 [12]	Ratio IC50 [13]	further results
COc1cc(OC)cc(OS(=O)(=O)c2ccc(N3CCNC3=O)cc2)c1	–	–	–	–	–	IC50 (MDA-MB-231): 0.01 µM; IC50 (MDA-MB-468): 0.0065 µM; IC50 (T47D): 0.0087 µM; IC50 (SK-BR-3): 0.0055 µM; IC50 (MCF7 [1]): 0.004 µM; Ratio IC50 [2]: 1.5; Ratio IC50 [3]: 1.1; Ratio IC50 [4]: 1.8; Ratio IC50 [5]: 2.5; Ki (Cytochrome P450 1A1 [6]): Not Active; IC50 (HT-1080 [7]): 0.0054 µM; IC50 (HT-1080 [8]): 0.0042 µM; IC50 (HT-1080 [9]): 0.0023 µM; Ratio IC50 (HT-1080 [10]): 1.8
CCCN1CCN(c2ccc(S(=O)(=O)Oc3cc(OC)c(OC)c(OC)c3)cc2)C1=O	5.6	3.9	0.049	110	80	IC50 (MDA-MB-231): 6 µM; IC50 (MDA-MB-468): 0.026 µM; IC50 (T47D): 0.049 µM; IC50 (SK-BR-3): 0.005 µM; IC50 (MCF7 [1]): 0.018 µM; Ratio IC50 [2]: 240; Ratio IC50 [3]: 130; Ratio IC50 [4]: 1300; Ratio IC50 [5]: 340; Drug metabolism (Cytochrome P450 1A1 [14]): Metabolite_Detected; Time (Cytochrome P450 1A1 [15]): 15 min; Ki (Cytochrome P450 1A1 [6]; read-out: Ki): 0.24 µM; IC50 (HT-1080 [7]): 6.7 µM; IC50 (HT-1080 [8]): 82 µM; IC50 (HT-1080 [9]): 0.016 µM; Ratio IC50 (HT-1080 [10]): 5100
CCCCN1CCN(c2ccc(S(=O)(=O)Oc3cccc(Cl)c3)cc2)C1=O	21	90	0.11	190	820	–
CCCN1CCN(c2ccc(S(=O)(=O)Oc3cccc([N+](=O)[O-])c3)cc2)C1=O	> 100	38	19	>5.3	2	–
CCCN1CCN(c2ccc(S(=O)(=O)Oc3cc(OC)cc(OC)c3)cc2)C1=O	16	33	0.27	59	120	–
CCCCN1CCN(c2ccc(S(=O)(=O)Oc3cccc(OC)c3)cc2)C1=O	13	30	0.49	27	61	–
COc1cc(OS(=O)(=O)c2ccc(N3CCN(C)C3=O)cc2)cc(OC)c1OC	0.062	0.054	0.12	0.5	0.5	–
CCCCN1CCN(c2ccc(S(=O)(=O)Oc3cccc(I)c3)cc2)C1=O	9.6	23	0.058	170	400	–
Cc1cccc(OS(=O)(=O)c2ccc(N3CCN(C)C3=O)cc2)c1	4.3	2.3	5.1	0.9	0.5	–
COc1ccc(OS(=O)(=O)c2ccc(N3CCN(C)C3=O)cc2)cc1	> 100	> 100	95	>1.1	>1.1	–
COc1cc(OC)cc(OS(=O)(=O)c2ccc(N3CCN(C)C3=O)cc2)c1	0.19	0.082	0.23	0.9	0.4	–
CCCN1CCN(c2ccc(S(=O)(=O)Oc3cc(Cl)c(Cl)cc3Cl)cc2)C1=O	19	15	13	1.5	1.2	–
CCCN1CCN(c2ccc(S(=O)(=O)Oc3ccc(F)cc3)cc2)C1=O	23	14	33	0.7	0.4	–
CN1CCN(c2ccc(S(=O)(=O)Oc3cccc(I)c3)cc2)C1=O	0.59	0.4	0.56	1.1	0.7	–
CCN1CCN(c2ccc(S(=O)(=O)Oc3cccc(I)c3)cc2)C1=O	3.1	2.2	1.9	1.7	1.2	–
CN1CCN(c2ccc(S(=O)(=O)Oc3c(Cl)cc(Cl)cc3Cl)cc2)C1=O	2.5	1.7	2.9	0.9	0.6	–
CCCCN1CCN(c2ccc(S(=O)(=O)Oc3cc(Cl)cc(Cl)c3)cc2)C1=O	> 100	58	0.06	>1700	970	–
